Laboratory results reported in ChEMBL document CHEMBL5370667, “ent-Clavilactone J and Its Quinone Derivative, Meroterpenoids from the Fungus Resupinatus sp” (J Nat Prod, 2023).
In brackets after ≈: the same amount, converted by molar mass. Activity calls are given as the source filed them. The calls are words filed in the database; no cut-off is given here.

Assays:
[1] = test system: KB 3-1; assay: Antiproliferative activity against human KB-3-1 cells assessed as cell growth inhibition; format: functional, cell-based
Outline: (§1)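 IC50 (μM) determined against mammalian cell lines from the DSMZ ACC collection (SK-OV-3 without an ACC number), with epothilone B run in parallel as reference.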

[2] = test system: A549; assay: Antiproliferative activity against human A549 cells assessed as cell growth inhibition; format: functional, cell-based; outline: as §1
[3] = test system: Wickerhamomyces anomalus; assay: Antifungal activity against Wickerhamomyces anomalus DSM 6766 assessed as growth inhibition; format: functional
[4] = test system: Pseudomonas aeruginosa; assay: Antibacterial activity against Pseudomonas aeruginosa DSM 19882 assessed as bacterial growth inhibition; format: functional
[5] = test system: PC-3; assay: Antiproliferative activity against human PC-3 cells assessed as cell growth inhibition; format: functional, cell-based; outline: as §1
[6] = test system: Rhodotorula glutinis; assay: Antifungal activity against Rhodotorula glutinis DSM 10134 assessed as growth inhibition; format: functional
[7] = test system: Staphylococcus aureus; assay: Antibacterial activity against Staphylococcus aureus DSM 346 assessed as bacterial growth inhibition; format: functional
Outline: (§2)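 Growth inhibition read as minimum inhibitory concentration (μg/mL) against strains from DSMZ. A positive-control antibiotic was run alongside.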

[8] = Antiproliferative activity against mouse L929 cells assessed as cell growth inhibition; format: toxicity, cell-based; outline: as §1
[9] = test system: Chromobacterium violaceum; assay: Antibacterial activity against Chromobacterium violaceum DSM 30191 assessed as bacterial growth inhibition; format: functional
[10] = test system: Bacillus subtilis; assay: Antibacterial activity against Bacillus subtilis DSM 10 assessed as bacterial growth inhibition; format: functional; outline: as §2
[11] = test system: SK-OV-3; assay: Antiproliferative activity against human SK-OV-3 cells assessed as cell growth inhibition; format: functional, cell-based; outline: as §1
[12] = test system: Candida albicans; assay: Antifungal activity against Candida albicans DSM 1665 assessed as growth inhibition; format: functional
[13] = test system: Mucor hiemalis; assay: Antifungal activity against Mucor hiemalis DSM 2656 assessed as growth inhibition; format: functional
[14] = test system: Escherichia coli; assay: Antibacterial activity against Escherichia coli DSM 1116 assessed as bacterial growth inhibition; format: functional
[15] = test system: A-431; assay: Antiproliferative activity against human A-431 cells assessed as cell growth inhibition; format: functional, cell-based; outline: as §1
[16] = test system: MCF7; assay: Antiproliferative activity against human MCF7 cells assessed as cell growth inhibition; format: functional, cell-based; outline: as §1
[17] = test system: Acinetobacter baumannii; assay: Antibacterial activity against Acinetobacter baumannii DSM 30008 assessed as bacterial growth inhibition; format: functional
[18] = test system: Schizosaccharomyces pombe; assay: Antifungal activity against Schizosaccharomyces pombe DSM 70572 assessed as growth inhibition; format: functional
[19] = test system: Mycolicibacterium smegmatis; assay: Antibacterial activity against Mycolicibacterium smegmatis ATCC 700084 assessed as bacterial growth inhibition; format: functional

With `C/C(=C\c1csc(C)n1)[C@@H]1C[C@@H]2O[C@]2(C)CCC[C@H](C)[C@H](O)[C@@H](C)C(=O)C(C)(C)[C@@H](O)CC(=O)O1` [PATUPILONE] the IC50 [1] was 3.4e-05 µM, the IC50 [2] was 5.3e-05 µM and the MIC ([3]; Hansenula anomala) was 8.3 µg/mL (≈ 16.3 µM). The MIC [4] was 0.21 µg/mL (≈ 0.414 µM), the IC50 [5] was 0.00028 µM and the MIC [6] was 2.1 µg/mL (≈ 4.14 µM). It also gave an MIC [7] of 0.21 µg/mL (≈ 0.414 µM), an IC50 [8] of 0.00043 µM and an MIC [9] of 0.42 µg/mL (≈ 0.827 µM). It also gave an MIC [10] of 8.3 µg/mL (≈ 16.3 µM), an IC50 [11] of 0.00018 µM and an MIC [12] of 8.3 µg/mL (≈ 16.3 µM). The MIC [13] was 4.2 µg/mL (≈ 8.27 µM), the MIC [14] was 1.7 µg/mL (≈ 3.35 µM) and the IC50 [15] was 5.1e-05 µM. It also gave an IC50 [16] of 0.03 nM, an MIC [17] of 0.26 µg/mL (≈ 0.512 µM) and an MIC [18] of 4.2 µg/mL (≈ 8.27 µM). For the same compound, the MIC [19] was 1.7 µg/mL (≈ 3.35 µM).
In the case of `C[C@@]12Cc3c(O)ccc(O)c3[C@@H]3OC(=O)[C@@]4(CC[C@@H]1O2)O[C@@H]34`, the IC50 [1] is reported as 6.7 µM, the IC50 [2] is reported as 19 µM and the inhibition [3] is reported as “inactive”. For the same compound, the inhibition [4] was “inactive”, the IC50 [5] was 18 µM and the inhibition [6] was “inactive”. For the same compound, the IC50 [8] was 2.1 µM, the inhibition [9] was “inactive” and the MIC [10] was 17 µg/mL (≈ 55.9 µM). For the same compound, the IC50 [11] was 47 µM, the inhibition [12] was “inactive” and the inhibition [13] was “inactive”. For the same compound, the inhibition [14] was “inactive”, the IC50 [15] was 3.5 µM and the IC50 [16] was 1900 nM. For the same compound, the inhibition [17] was “inactive”, the inhibition [18] was “inactive” and the inhibition [19] was “inactive”.
With `C[C@@]12CC3=C(C(=O)C=CC3=O)[C@@H]3OC(=O)[C@@]4(CC[C@@H]1O2)O[C@@H]34` the IC50 [1] was 22 µM, the IC50 [2] was 57 µM and the inhibition [3] was “inactive”. The inhibition [4] was “inactive”, the IC50 [5] was 19 µM and the inhibition [6] was “inactive”. For the same compound, the MIC [7] was 67 µg/mL (≈ 222 µM), the IC50 [8] was 6 µM and the inhibition [9] was “inactive”. The MIC [10] was 67 µg/mL (≈ 222 µM), the IC50 [11] was 30 µM and the inhibition [12] was “inactive”. For the same compound, the inhibition [13] was “inactive”, the inhibition [14] was “inactive” and the IC50 [15] was 6.5 µM. For the same compound, the IC50 [16] was 4200 nM, the inhibition [17] was “inactive” and the inhibition [18] was “inactive”. For the same compound, the inhibition [19] was “inactive”.
